Legend:
Type in all cases: functional
Rattus norvegicus [1] = assay: Antiinflammatory activity measured as the percentage inhibition of edema in carrageenan induced rat paw after peroral administration of 200 mg/kg of compound; conditions: route oral
How it was run: (§1)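 Female Wistar rats (120–150 g), 10 per dose, dosed orally with an aqueous suspension in 0.5% methocel (10 mL/kg) 1 h before 0.05 mL of 1% carrageenin in saline was injected into the right hind paw aponeurosis. Paw volume was read plethysmographically at injection and 4 h later. Inhibition is given relative to vehicle controls. Screening dose 200 mg/kg; 100 mg/kg was tested when inhibition exceeded 30%. Student's t test.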

Rattus norvegicus [2] = assay: (§2) Compound was evaluated for its antiinflammatory activity by adjuvant-induced polyarthritis test in rats at a dosage of 100 mg/kg administered orally; conditions: route oral
How it was run: (§3)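 Female Wistar rats (130–150 g), 8 per dose. Killed Mycobacterium butyricum (0.6 mg in 0.1 mL mineral oil) was injected into the right hind plantar aponeurosis. Oral dosing in 0.5% methocel, once daily, curative scheme from day 14 to day 27. Read-outs: percent change in hind-paw volume versus controls; Newbould 0–4 lesion scores for front paws, tail and ears; plasma inflammation units by nephelometric turbidity before and after 30 min at 56 °C on day 27.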

Rattus norvegicus [3] = species: Rattus norvegicus; assay: Compound was evaluated for its antipyretic activity by antipyresis effect in comparison with that of Aspirin.
How it was run: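 Male Sprague-Dawley rats (120–150 g), 6 per dose, starved 18 h and kept at 24 °C; rats above 38 °C were excluded. Fever was induced by subcutaneous 1 mL of filtered 5% peptone preincubated 48 h at 37 °C. Oral doses as in the analgesic test (top dose one-fifth of LD50, stepping down). Rectal thermocouple readings from 4 h after injection, then hourly for 4 h. Activity relative to aspirin = 1.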

Rattus norvegicus [4] = assay: Antiinflammatory activity was measured as the percentage inhibition of edema in carrageenan induced rat paw after peroral administration of 100 mg/kg of compound; conditions: route oral; how it was run: as §1
Rattus norvegicus [5] = assay: Compound was evaluated for its antiinflammatory activity in the cotton pellet induced granuloma(CPG) in normal rats at the dose 200 mg/kg p.o.; conditions: route oral
How it was run: (§4)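 Male Wistar rats (150–180 g), 7 per group. Two sterile 50 mg cotton pellets were implanted subcutaneously in the interscapular region under ether. Oral dosing in 0.5% methocel (10 mL/kg) daily for 6 days, starting 6 h after surgery. Animals were killed 24 h after the last dose; pellets with granuloma were dried 24 h at 80 °C. Percent inhibition versus vehicle controls.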

Rattus norvegicus [6] = assay: as §2; set-up: unit not given beside the values; conditions: route oral; how it was run: as §3
Rattus norvegicus [7] = species: Rattus norvegicus; assay: Compound was evaluated for its analgesic activity by Randall-Selitto test in comparison with that of Aspirine
How it was run: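 Randall–Selitto pain threshold, measured on the inflamed right hind paw of male Wistar rats (170–200 g), 10 per dose. Edema was induced with 0.1 mL of 20% yeast suspension in saline. Oral dosing in 0.5% methocel (10 mL/kg), highest dose one-fifth of LD50, then scaling down through 100, 50, 20, 10, 5 and 2 mg/kg. Threshold read before dosing, then hourly for 6 h. Potency expressed relative to aspirin = 1.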

Rattus norvegicus [8] = assay: Compound was evaluated for its antiinflammatory activity in the cotton pellet induced granuloma(CPG) in normal rats at the dose 100 mg/kg p.o.; conditions: route oral; how it was run: as §4
Rattus norvegicus [9] = assay: Compound was evaluated for its gastroulcerogenic effect in rats at a peroral dose of 200 mg/kg; conditions: route oral
Rattus norvegicus [10] = assay: (§5) Compound was evaluated for its antiinflammatory activity by adjuvant-induced polyarthritis test in rats at a dosage of 200 mg/kg administered orally; set-up: unit not given beside the values; conditions: route oral; how it was run: as §3
Rattus norvegicus [11] = assay: as §5; conditions: route oral; how it was run: as §3
Rattus norvegicus [12] = assay: Compound was evaluated for its gastroulcerogenic effect in rats at a peroral dose of 200 mg/kg, P<0.05.; conditions: route oral
Rattus norvegicus [13] = assay: Compound was evaluated for its antiinflammatory activity in the cotton pellet induced granuloma(CPG) in normal rats at the dose 50 mg/kg p.o.; conditions: route oral; how it was run: as §4
Rattus norvegicus [14] = assay: Compound was evaluated for its antiinflammatory activity by adjuvant-induced polyarthritis test in rats at a dosage of 50 mg/kg administered orally; conditions: route oral; how it was run: as §3

Cc1cc(-c2nc3c4ccccc4ccc3n2C)cc(C)c1N(C)C
inhibition in vivo at 200 mg/kg (Rattus norvegicus [1]): 14%

COc1ccc(-c2nc3c4ccccc4ccc3n2C(C)C)cc1 [TOMOXIPROLE]
Arthritis scores (Rattus norvegicus [2]): 77
Inflammation units (Rattus norvegicus [2]): 93
inhibition in vivo at 200 mg/kg (Rattus norvegicus [1]): 48%
Activity (Rattus norvegicus [3]): 0.7
inhibition in vivo at 100 mg/kg (Rattus norvegicus [4]): 45%
inhibition in vivo at 200 mg/kg (Rattus norvegicus [5]): 45%
Mean volume of hind paws (Rattus norvegicus [6]): 43
Activity (Rattus norvegicus [7]): 2.2

COc1ccc(-c2nc3c4ccccc4ccc3n2C(C)CO)cc1 (stereo not drawn)
inhibition in vivo at 200 mg/kg (Rattus norvegicus [1]): 35%
inhibition in vivo at 100 mg/kg (Rattus norvegicus [4]): 31%

COc1cccc(-c2nc3c4ccccc4ccc3n2C)c1
inhibition in vivo at 200 mg/kg (Rattus norvegicus [1]): 21%

Cn1c(-c2ccc3c(c2)OCO3)nc2c3ccccc3ccc21
inhibition in vivo at 200 mg/kg (Rattus norvegicus [1]): 28%

CC(=O)Oc1ccc(-c2nc3c4ccccc4ccc3n2C)cc1
inhibition in vivo at 200 mg/kg (Rattus norvegicus [1]): 8%

Cn1c(-c2ccc(O)cc2)nc2c3ccccc3ccc21
inhibition in vivo at 200 mg/kg (Rattus norvegicus [1]): 4%

Cn1c(-c2ccc(OCC(=O)O)cc2)nc2c3ccccc3ccc21
inhibition in vivo at 200 mg/kg (Rattus norvegicus [1]): 7%

CCC(C)n1c(-c2ccc(OC)cc2)nc2c3ccccc3ccc21 (stereo not drawn)
inhibition in vivo at 200 mg/kg (Rattus norvegicus [1]): 18%

Cc1cc(-c2nc3c4ccccc4ccc3n2C)ccc1N(C)C
inhibition in vivo at 100 mg/kg (Rattus norvegicus [8]): 38%
Arthritis scores (Rattus norvegicus [2]): 69
Inflammation units (Rattus norvegicus [2]): 84
inhibition in vivo at 200 mg/kg (Rattus norvegicus [1]): 69%
Activity (Rattus norvegicus [3]): 10.5
Ulcerogenic index (Rattus norvegicus [9]): 0.21
inhibition in vivo at 100 mg/kg (Rattus norvegicus [4]): 64%
Mean volume of hind paws (Rattus norvegicus [6]): 42
Activity (Rattus norvegicus [7]): 2.8

COc1ccc(-c2nc3c4ccccc4ccc3n2CC(C)C)cc1
inhibition in vivo at 200 mg/kg (Rattus norvegicus [1]): 30%

Cn1c(-c2cccs2)nc2c3ccccc3ccc21
inhibition in vivo at 200 mg/kg (Rattus norvegicus [1]): 40%
Activity (Rattus norvegicus [3]): 0.9
Mean volume of hind paws (Rattus norvegicus [10]): 23
Ulcerogenic index (Rattus norvegicus [9]): 0.12
inhibition in vivo at 100 mg/kg (Rattus norvegicus [4]): 31%
inhibition in vivo at 200 mg/kg (Rattus norvegicus [5]): 31%
Activity (Rattus norvegicus [7]): 1
Arthritis scores (Rattus norvegicus [11]): 24
Inflammation units (Rattus norvegicus [11]): 18

Cc1ccc(-c2nc3c4ccccc4ccc3n2C)cc1
inhibition in vivo at 200 mg/kg (Rattus norvegicus [1]): 21%

CCCn1c(-c2ccc(OC)cc2)nc2c3ccccc3ccc21
inhibition in vivo at 200 mg/kg (Rattus norvegicus [1]): 20%

CC(C)Oc1ccc(-c2nc3c4ccccc4ccc3n2C)cc1
inhibition in vivo at 200 mg/kg (Rattus norvegicus [1]): 31%
inhibition in vivo at 100 mg/kg (Rattus norvegicus [4]): 25%

CNc1ccc(-c2nc3c4ccccc4ccc3n2C)cc1
inhibition in vivo at 100 mg/kg (Rattus norvegicus [8]): 33%
inhibition in vivo at 200 mg/kg (Rattus norvegicus [1]): 59%
inhibition in vivo at 100 mg/kg (Rattus norvegicus [4]): 47%
Ulcerogenic index (Rattus norvegicus [12]): 0.16

CCC(CC)n1c(-c2ccc(OC)cc2)nc2c3ccccc3ccc21
inhibition in vivo at 200 mg/kg (Rattus norvegicus [1]): 11%

C=Cn1c(-c2ccc(OC)cc2)nc2c3ccccc3ccc21
Arthritis scores (Rattus norvegicus [2]): 39
Inflammation units (Rattus norvegicus [2]): 61
inhibition in vivo at 200 mg/kg (Rattus norvegicus [1]): 58%
Activity (Rattus norvegicus [3]): 6.9
Ulcerogenic index (Rattus norvegicus [9]): 0.3
inhibition in vivo at 100 mg/kg (Rattus norvegicus [4]): 48%
inhibition in vivo at 200 mg/kg (Rattus norvegicus [5]): 31%
Mean volume of hind paws (Rattus norvegicus [6]): 34
Activity (Rattus norvegicus [7]): 1.1

CN(C)c1ccc(-c2nc3c4ccccc4ccc3n2C)cc1
inhibition in vivo at 100 mg/kg (Rattus norvegicus [8]): 24%
inhibition in vivo at 200 mg/kg (Rattus norvegicus [1]): 68%
inhibition in vivo at 100 mg/kg (Rattus norvegicus [4]): 54%
Ulcerogenic index (Rattus norvegicus [12]): 1.07

CCn1c(-c2ccc(OC)cc2)nc2c3ccccc3ccc21
inhibition in vivo at 200 mg/kg (Rattus norvegicus [1]): 52%
Activity (Rattus norvegicus [3]): 2.9
Mean volume of hind paws (Rattus norvegicus [10]): 21
inhibition in vivo at 100 mg/kg (Rattus norvegicus [4]): 49%
inhibition in vivo at 200 mg/kg (Rattus norvegicus [5]): 31%
Ulcerogenic index (Rattus norvegicus [12]): 0.09
Activity (Rattus norvegicus [7]): 1.1
Arthritis scores (Rattus norvegicus [11]): 21
Inflammation units (Rattus norvegicus [11]): 35

CC(=O)Nc1ccc(-c2nc3c4ccccc4ccc3n2C)cc1
inhibition in vivo at 200 mg/kg (Rattus norvegicus [1]): 35%
inhibition in vivo at 100 mg/kg (Rattus norvegicus [4]): 29%

CCOc1ccc(-c2nc3c4ccccc4ccc3n2C)cc1
inhibition in vivo at 200 mg/kg (Rattus norvegicus [1]): 45%
Activity (Rattus norvegicus [3]): 2.2
Mean volume of hind paws (Rattus norvegicus [10]): 25
inhibition in vivo at 100 mg/kg (Rattus norvegicus [4]): 37%
inhibition in vivo at 200 mg/kg (Rattus norvegicus [5]): 40%
Ulcerogenic index (Rattus norvegicus [12]): 0.21
Activity (Rattus norvegicus [7]): 0.3
Arthritis scores (Rattus norvegicus [11]): 43
Inflammation units (Rattus norvegicus [11]): 60

Cn1c(-c2cccc(Cl)c2)nc2c3ccccc3ccc21
inhibition in vivo at 200 mg/kg (Rattus norvegicus [1]): 7%

COc1ccc(-c2nc3c4ccccc4ccc3n2C2CCCCC2)cc1
inhibition in vivo at 200 mg/kg (Rattus norvegicus [1]): 16%

CCCCn1c(-c2ccc(OC)cc2)nc2c3ccccc3ccc21
inhibition in vivo at 200 mg/kg (Rattus norvegicus [1]): 25%

COc1ccc(-c2nc3c4ccccc4ccc3n2C)cc1C
inhibition in vivo at 200 mg/kg (Rattus norvegicus [1]): 35%
inhibition in vivo at 100 mg/kg (Rattus norvegicus [4]): 24%

Cn1c(-c2ccc(Cl)cc2)nc2c3ccccc3ccc21
inhibition in vivo at 200 mg/kg (Rattus norvegicus [1]): 21%

Cn1c(-c2ccccc2O)nc2c3ccccc3ccc21
inhibition in vivo at 200 mg/kg (Rattus norvegicus [1]): 1%

COc1ccc(-c2nc3c4ccccc4ccc3n2C2CC2)cc1
inhibition in vivo at 200 mg/kg (Rattus norvegicus [1]): 56%
Activity (Rattus norvegicus [3]): 0.8
Ulcerogenic index (Rattus norvegicus [9]): 0.29
inhibition in vivo at 100 mg/kg (Rattus norvegicus [4]): 53%
inhibition in vivo at 200 mg/kg (Rattus norvegicus [5]): 11%
Activity (Rattus norvegicus [7]): 0.7

COc1ccc(-c2nc3c4ccccc4ccc3n2CCO)cc1
inhibition in vivo at 200 mg/kg (Rattus norvegicus [1]): 11%

CCCCC1C(=O)N(c2ccccc2)N(c2ccccc2)C1=O [PHENYLBUTAZONE]
inhibition in vivo at 50 mg/kg (Rattus norvegicus [13]): 38%
Activity (Rattus norvegicus [3]): 4
Arthritis scores (Rattus norvegicus [14]): 58
Inflammation units (Rattus norvegicus [14]): 68
Mean volume of hind paws (Rattus norvegicus [14]): 45
Ulcerogenic index (Rattus norvegicus [12]): 1.4
Activity (Rattus norvegicus [7]): 6.5

COc1ccccc1-c1nc2c3ccccc3ccc2n1C
inhibition in vivo at 200 mg/kg (Rattus norvegicus [1]): 0%

C=C(C)n1c(-c2ccc(OC)cc2)nc2c3ccccc3ccc21
Arthritis scores (Rattus norvegicus [2]): 70
Inflammation units (Rattus norvegicus [2]): 68
inhibition in vivo at 200 mg/kg (Rattus norvegicus [1]): 58%
inhibition in vivo at 100 mg/kg (Rattus norvegicus [4]): 54%
Mean volume of hind paws (Rattus norvegicus [6]): 38

CC(=O)Oc1ccccc1C(=O)O [ASPIRIN]
inhibition in vivo at 50 mg/kg (Rattus norvegicus [13]): 24%
Activity (Rattus norvegicus [3]): 1
Ulcerogenic index (Rattus norvegicus [12]): 1.6
Activity (Rattus norvegicus [7]): 1

Cn1c(-c2ccc[nH]2)nc2c3ccccc3ccc21
inhibition in vivo at 200 mg/kg (Rattus norvegicus [1]): 1%

Cn1c(-c2ccncc2)nc2c3ccccc3ccc21
inhibition in vivo at 200 mg/kg (Rattus norvegicus [1]): 63%
Activity (Rattus norvegicus [3]): 1.4
Mean volume of hind paws (Rattus norvegicus [10]): 20
Ulcerogenic index (Rattus norvegicus [9]): 0.31
inhibition in vivo at 100 mg/kg (Rattus norvegicus [4]): 44%
inhibition in vivo at 200 mg/kg (Rattus norvegicus [5]): 33%
Activity (Rattus norvegicus [7]): 2.4
Arthritis scores (Rattus norvegicus [11]): 10
Inflammation units (Rattus norvegicus [11]): 3

COc1ccc(-c2nc3c4ccccc4ccc3n2C(C)(C)C)cc1
inhibition in vivo at 200 mg/kg (Rattus norvegicus [1]): 19%

Cl.Cn1c(-c2ccccn2)nc2c3ccccc3ccc21
inhibition in vivo at 200 mg/kg (Rattus norvegicus [1]): 24%

COc1ccc(-c2nc3c(ccc4ccccc43)[nH]2)cc1
inhibition in vivo at 200 mg/kg (Rattus norvegicus [1]): 10%

Cl.Cl.Cn1c(-c2cccnc2)nc2c3ccccc3ccc21
inhibition in vivo at 200 mg/kg (Rattus norvegicus [1]): 12%

Reference: ChEMBL document CHEMBL1122649, “3-Alkyl-2-aryl-3H-naphth[1,2-d]imidazoles, a novel class of nonacidic antiinflammatory agents” (J Med Chem, 1984)
